Assay results taken from publication PMC3328401 (Journal of Medicinal Chemistry, 2012).

Legend:
OVCAR-3 cells = assay: Subcellular distribution of 125I-labeled reagents; format: cell-based, human; conditions: for ^125I in cytoplasm, 24 hours / ^125I in nucleus, 24 hours: 1 h incubation then 24 h in fresh nonradioactive medium; for ^125I in cytoplasm, 1 hour / ^125I in nucleus, 1 hour: 1 h incubation, 55.5 kBq/mL
How it was run: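 OVCAR-3 cells were kept in RPMI-1640 with insulin, 2 mM L-glutamine and 20% FBS and expanded as intraperitoneal xenografts in athymic nude mice. Cells in six T150 flasks attached overnight, then were exposed 1 h to ¹²⁵I compound (55.5 kBq/mL). Three flasks were processed immediately and three after 24 h in fresh medium. Cells were trypsinized, counted, fractionated into nuclear/cytoplasmic compartments and gamma-counted.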

[1] = Chemical hydrolysis of cycloSal phosphate triesters in phosphate buffer; format: physicochemical; conditions: phosphate buffer 50 mM, pH 7.3, 37°C, ~15% acetonitrile
[2] = test system: LS 174T and OVCAR-3 cancer cell lines; assay: Uptake kinetics, cell-associated activity after 3 h; format: cell-based, human; conditions: after 3 h incubation
How it was run: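 Cells were plated at 2×10⁵/well in 6-well plates in 3 mL growth medium: OVCAR-3 in RPMI-1640 with 20% FBS, LS 174T in EMEM with 10% FBS. After 24 h, radiolabeled compound (~13.6–46.9 kBq/mL) was added at staggered times, up to 360 min, in triplicate. Medium was gamma-counted for radioactive concentration. Cells were washed twice with ice-cold PBS, trypsinized and gamma-counted for cell-associated activity.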

[3] = Solubility in aqueous media; conditions: aqueous media / water

## O=c1[nH]c(=O)n([C@H]2C[C@H](O)[C@@H](COP3(=O)OCc4ccccc4O3)O2)cc1[125I] (stereo partly drawn) [6b, 5-[^125I]-Iodo-5′-O-cycloSaligenyl-2′-deoxyuridine Monophosphate]
OVCAR-3 cells
  ^125I in cytoplasm, 24 hours: 7.3 (1.0) cpm/10^3 cells (std dev)
  ^125I in nucleus, 24 hours: 39.4 (5.8) cpm/10^3 cells (std dev)
  ^125I in cytoplasm, 1 hour: 20.2 (3.2) cpm/10^3 cells (std dev)
  ^125I in nucleus, 1 hour: 5.7 (1.6) cpm/10^3 cells (std dev)

## Cc1cccc2c1OP(=O)(OC[C@H]1O[C@@H](n3cc([125I])c(=O)[nH]c3=O)C[C@@H]1O)OC2 (stereo partly drawn) [7b, 5-[^125I]-Iodo-5′-O-cyclo(3-methylSaligenyl)-2′-deoxyuridine Monophosphate]
OVCAR-3 cells
  ^125I in cytoplasm, 24 hours: 1.6 (0.5) cpm/10^3 cells (std dev)
  ^125I in nucleus, 24 hours: 25.9 (7.1) cpm/10^3 cells (std dev)
  ^125I in cytoplasm, 1 hour: 11.7 (1.7) cpm/10^3 cells (std dev)
  ^125I in nucleus, 1 hour: 4.5 (1.0) cpm/10^3 cells (std dev)

## CC(C)(C)c1cc(C(C)(C)C)c2c(c1F)COP(=O)(OC[C@H]1O[C@@H](n3cc(I)c(=O)[nH]c3=O)C[C@@H]1O)O2 (stereo partly drawn) [8-fast, 5-Iodo-5′-O-[cyclo-3,5-di-(tert-butyl)-6-fluoroSaligenyl]-2′-deoxyuridine Monophosphate]
[1]
  k (rate of hydrolysis): 0.000241 min⁻¹

## CC(C)(C)c1cc(C(C)(C)C)c2c(c1F)COP(=O)(OC[C@H]1O[C@@H](n3cc(I)c(=O)[nH]c3=O)C[C@@H]1O)O2 (stereo partly drawn) [8-slow, 5-Iodo-5′-O-[cyclo-3,5-di-(tert-butyl)-6-fluoroSaligenyl]-2′-deoxyuridine Monophosphate]
[1]
  k (rate of hydrolysis): 0.000188 min⁻¹

## CC(C)(C)c1cc(C(C)(C)C)c2c(c1F)COP(=O)(OC[C@H]1O[C@@H](n3cc([125I])c(=O)[nH]c3=O)C[C@@H]1O)O2 (stereo partly drawn) [8b, 5-[^125I]-Iodo-5′-O-[cyclo-3,5-di-(tert-butyl)-6-fluoroSaligenyl]-2′-deoxyuridine Monophosphate]
OVCAR-3 cells
  ^125I in cytoplasm, 24 hours: 3.2 (0.01) cpm/10^3 cells (std dev)
  ^125I in nucleus, 24 hours: 92.2 (5.0) cpm/10^3 cells (std dev)
  ^125I in cytoplasm, 1 hour: 88.3 (5.4) cpm/10^3 cells (std dev)
  ^125I in nucleus, 1 hour: 7.9 (0.4) cpm/10^3 cells (std dev)
OVCAR-3 cells; OVCAR-3, 24 h
  retained radioactivity, more than 6b: > 230%
  retained radioactivity, more than 7b: ~ 360%

## CC(C)(C)c1cc(C(C)(C)C)c2c(c1F)COP(=O)(OC[C@H]1O[C@@H](n3cc([125I])c(=O)[nH]c3=O)C[C@@H]1O)O2 (stereo partly drawn) [8b-fast, 5-[^125I]-Iodo-5′-O-[cyclo-3,5-di-(tert-butyl)-6-fluoroSaligenyl]-2′-deoxyuridine Monophosphate]
[2]
  cell associated activity relative to the corresponding 6b diastereomer: > 110 ×
  cell associated activity relative to the corresponding 7b diastereomer: > 20 ×

## O=c1[nH]c(=O)n([C@H]2C[C@H](OP3(=O)OCc4ccccc4O3)[C@@H](COP3(=O)OCc4ccccc4O3)O2)cc1[125I] (stereo partly drawn) [9b]
OVCAR-3 cells
  ^125I in cytoplasm, 24 hours: 37.3 (10.0) cpm/10^3 cells (std dev)
  ^125I in nucleus, 24 hours: 18.1 (3.9) cpm/10^3 cells (std dev)
  ^125I in cytoplasm, 1 hour: 97.6 (10.0) cpm/10^3 cells (std dev)
  ^125I in nucleus, 1 hour: 6.4 (0.5) cpm/10^3 cells (std dev)

## Cc1cccc2c1OP(=O)(OC[C@H]1O[C@@H](n3cc([125I])c(=O)[nH]c3=O)C[C@@H]1OP1(=O)OCc3cccc(C)c3O1)OC2 (stereo partly drawn) [10b]
OVCAR-3 cells
  ^125I in cytoplasm, 24 hours: 13.4 (3.3) cpm/10^3 cells (std dev)
  ^125I in nucleus, 24 hours: 24.5 (5.4) cpm/10^3 cells (std dev)
  ^125I in cytoplasm, 1 hour: 97.1 (14.6) cpm/10^3 cells (std dev)
  ^125I in nucleus, 1 hour: 6.0 (0.9) cpm/10^3 cells (std dev)

## O=c1[nH]c(=O)n([C@H]2C[C@H](OP3(=O)OCc4ccccc4O3)[C@@H](CO)O2)cc1I (stereo partly drawn) [12-fast, 5-Iodo-3′-O-cycloSaligenyl-2′-deoxyuridine Monophosphate]
[1]
  k (rate of hydrolysis): 0.00205 min⁻¹

## O=c1[nH]c(=O)n([C@H]2C[C@H](OP3(=O)OCc4ccccc4O3)[C@@H](CO)O2)cc1I (stereo partly drawn) [12-slow, 5-Iodo-3′-O-cycloSaligenyl-2′-deoxyuridine Monophosphate]
[1]
  k (rate of hydrolysis): 0.00164 min⁻¹

## O=c1[nH]c(=O)n([C@H]2C[C@H](OP3(=O)OCc4ccccc4O3)[C@@H](CO)O2)cc1[125I] (stereo partly drawn) [12b, 5-[^125I]-Iodo-3′-O-cycloSaligenyl-2′-deoxyuridine Monophosphate]
OVCAR-3 cells
  ^125I in cytoplasm, 24 hours: 2.7 (0.3) cpm/10^3 cells (std dev)
  ^125I in nucleus, 24 hours: 30.2 (5.3) cpm/10^3 cells (std dev)
  ^125I in cytoplasm, 1 hour: 7.2 (0.7) cpm/10^3 cells (std dev)
  ^125I in nucleus, 1 hour: 2.1 (0.2) cpm/10^3 cells (std dev)

## Cc1cccc2c1OP(=O)(O[C@H]1C[C@H](n3cc(I)c(=O)[nH]c3=O)O[C@@H]1CO)OC2 (stereo partly drawn) [13-fast, 5 - Iodo-3′-O-cyclo(3-methylSaligenyl)-2′-deoxyuridine Monophosphate]
[1]
  k (rate of hydrolysis): 0.000946 min⁻¹

## Cc1cccc2c1OP(=O)(O[C@H]1C[C@H](n3cc(I)c(=O)[nH]c3=O)O[C@@H]1CO)OC2 (stereo partly drawn) [13-slow, 5 - Iodo-3′-O-cyclo(3-methylSaligenyl)-2′-deoxyuridine Monophosphate]
[1]
  k (rate of hydrolysis): 0.000813 min⁻¹

## Cc1cccc2c1OP(=O)(O[C@H]1C[C@H](n3cc([125I])c(=O)[nH]c3=O)O[C@@H]1CO)OC2 (stereo partly drawn) [13b, 5-[^125I]-Iodo-3′-O-cyclo(3-methylSaligenyl)-2′-deoxyuridine Monophosphate]
OVCAR-3 cells
  ^125I in cytoplasm, 24 hours: 1.4 (0.3) cpm/10^3 cells (std dev)
  ^125I in nucleus, 24 hours: 15.7 (2.2) cpm/10^3 cells (std dev)
  ^125I in cytoplasm, 1 hour: 6.2 (0.6) cpm/10^3 cells (std dev)
  ^125I in nucleus, 1 hour: 2.0 (0.2) cpm/10^3 cells (std dev)

## CC(C)(C)c1cc(C(C)(C)C)c2c(c1F)COP(=O)(O[C@H]1C[C@H](n3cc(I)c(=O)[nH]c3=O)O[C@@H]1CO)O2 (stereo partly drawn) [14-fast, 5-Iodo-3′-O-[cyclo-3,5-di-(tert-butyl)-6-fluoroSaligenyl]-2′-deoxyuridine Monophosphate]
[1]
  k (rate of hydrolysis): 0.000766 min⁻¹

## CC(C)(C)c1cc(C(C)(C)C)c2c(c1F)COP(=O)(O[C@H]1C[C@H](n3cc(I)c(=O)[nH]c3=O)O[C@@H]1CO)O2 (stereo partly drawn) [14-slow, 5-Iodo-3′-O-[cyclo-3,5-di-(tert-butyl)-6-fluoroSaligenyl]-2′-deoxyuridine Monophosphate]
[1]
  k (rate of hydrolysis): 0.000667 min⁻¹

## CC(C)(C)c1cc(C(C)(C)C)c2c(c1F)COP(=O)(O[C@H]1C[C@H](n3cc([125I])c(=O)[nH]c3=O)O[C@@H]1CO)O2 (stereo partly drawn) [14b, 5-[^125I]-Iodo-3′-O-(cyclo-3,5-di-(tert-butyl)-6-fluoroSaligenyl)-2′-deoxyuridine Monophosphate]
OVCAR-3 cells
  ^125I in cytoplasm, 24 hours: 2.7 (0.4) cpm/10^3 cells (std dev)
  ^125I in nucleus, 24 hours: 66.7 (8.4) cpm/10^3 cells (std dev)
  ^125I in cytoplasm, 1 hour: 62.5 (4.3) cpm/10^3 cells (std dev)
  ^125I in nucleus, 1 hour: 4.3 (0.3) cpm/10^3 cells (std dev)

## CC(C)(C)c1cc(C(C)(C)C)c2c(c1F)COP(=O)(OC[C@H]1O[C@@H](n3cc(I)c(=O)[nH]c3=O)C[C@@H]1F)O2 (stereo partly drawn) [24-fast, 5-Iodo-5′-O-[cyclo-3,5-Di-(tert-butyl)-6-fluoroSaligenyl]-3′-fluoro-2′,3′-dideoxyuridine Monophosphate]
[1]
  k (rate of hydrolysis): 0.000292 min⁻¹

## CC(C)(C)c1cc(C(C)(C)C)c2c(c1F)COP(=O)(OC[C@H]1O[C@@H](n3cc(I)c(=O)[nH]c3=O)C[C@@H]1F)O2 (stereo partly drawn) [24-slow, 5-Iodo-5′-O-[cyclo-3,5-Di-(tert-butyl)-6-fluoroSaligenyl]-3′-fluoro-2′,3′-dideoxyuridine Monophosphate]
[1]
  k (rate of hydrolysis): 0.000222 min⁻¹

## CC(C)(C)c1cc(C(C)(C)C)c2c(c1F)COP(=O)(OC[C@H]1O[C@@H](n3cc([125I])c(=O)[nH]c3=O)C[C@@H]1F)O2 (stereo partly drawn) [24b, 5-[^125I]-Iodo-5′-O-[cyclo-3,5-Di-(tert-butyl)-6-fluoroSaligenyl]-3′-fluoro-2′,3′-dideoxyuridine]
[3]
  solubility: low solubility

## CC(C)(C)c1cc(C(C)(C)C)c2c(c1F)COP(=O)(OC[C@H]1O[C@@H](n3cc([125I])c(=O)[nH]c3=O)C[C@@H]1F)O2 (stereo partly drawn) [24b-fast, 5-[^125I]-Iodo-5′-O-[cyclo-3,5-Di-(tert-butyl)-6-fluoroSaligenyl]-3′-fluoro-2′,3′-dideoxyuridine]
[1]
  k (rate of hydrolysis): 0.000301 min⁻¹

## CC(C)(C)c1cc(C(C)(C)C)c2c(c1F)COP(=O)(OC[C@H]1O[C@@H](n3cc(I)c(=O)[nH]c3=O)C[C@@H]1O)O2 (stereo partly drawn) [compound 8, 5-Iodo-5′-O-[cyclo-3,5-di-(tert-butyl)-6-fluoroSaligenyl]-2′-deoxyuridine Monophosphate]
[3]
  solubility: lower water solubility

## CC(C)(C)c1cc(C(C)(C)C)c2c(c1F)COP(=O)(O[C@H]1C[C@H](n3cc(I)c(=O)[nH]c3=O)O[C@@H]1CO)O2 (stereo partly drawn) [compound 14, 5-Iodo-3′-O-[cyclo-3,5-di-(tert-butyl)-6-fluoroSaligenyl]-2′-deoxyuridine Monophosphate]
[3]
  solubility: lower water solubility

## CC(C)(C)c1cc(C(C)(C)C)c2c(c1F)COP(=O)(OC[C@H]1O[C@@H](n3cc(I)c(=O)[nH]c3=O)C[C@@H]1F)O2 (stereo partly drawn) [compound 24, 5-Iodo-5′-O-[cyclo-3,5-Di-(tert-butyl)-6-fluoroSaligenyl]-3′-fluoro-2′,3′-dideoxyuridine Monophosphate]
[3]
  solubility: lower water solubility
